Data set [1] addresses Histone deacetylase 1 (Homo sapiens) (UniProt Q13547). The data set is described as follows: Inhibition of full length human C-terminal FLAG/His-tagged HDAC1 expressed in baculovirus infected sf9 cells at 50 to 100 uM using HDAC substrate 3 preincubated for 5 mins followed by substrate addition measured after 30 mins by fluorescence assay. The method in brief:
(§1)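 Inhibitor pre-incubated 5 min, then HDAC substrate 3 (20 μM) added, 30 min at 37 °C. Developer added for 15 min at room temperature; fluorescence read at ex/em 360/460 nm. Activity relative to no-inhibitor wells, with 200 μM SAHA as 0%. Run in triplicate.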

For data set [2], the system named is Escherichia coli. The experiment in a line: Inhibition of NDM1 in Escherichia coli isolate Ah8.71 assessed as potentiation of imipenem-induced antibacterial activity by measuring imipenem MIC at 100 mg/L after 18 to 20 hrs by broth microdilution assay (reference value: 16 mg/L). In general terms: Dilution methods test growth across graded concentrations, often in twofold steps.

Data set [3] concerns Bacteria. The experiment in a line: Binding affinity to bacterial CoCoNDM-1 expressed in Escherichia coli BL21(DE3) assessed as CoCoNDM-1-compound ternary complex formation at 1 equiv by 1H […] spectroscopic method.
Data set [4] addresses Carbonic anhydrase 2 (Homo sapiens) (UniProt P00918). The experiment in a line: Inhibition of human carbonic anhydrase 2 at 50 to 100 uM using p-nitrophenyl acetate as substrate preincubated for 10 mins followed by substrate addition measured for 15 mins. The method in brief:
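hCAII (100 nM) in 50 mM HEPES pH 8.0 pre-incubated with inhibitor for 10 min at 30 °C. p-Nitrophenyl acetate (500 μM) then added and absorbance at 405 nm followed 15 min. Activity relative to no-inhibitor wells, with 50 μM benzene sulfonamide as 0%. Run in triplicate.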

The subject of data set [5] is Escherichia coli. The experiment in a line: Inhibition of NDM1 in Escherichia coli isolate Ah8.74 assessed as potentiation of imipenem-induced antibacterial activity by measuring imipenem MIC at 100 mg/L after 18 to 20 hrs by broth microdilution assay (reference value: 8 mg/L).
Data set [6] addresses Metallo-beta-lactamase type 2 (Klebsiella pneumoniae) (UniProt C7C422). The experiment in a line: Inhibition of NDM1 in Klebsiella pneumoniae isolate Pd1.48 assessed as potentiation of imipenem-induced antibacterial activity by measuring imipenem MIC at 100 mg/L after 18 to 20 hrs by broth microdilution assay (reference value: 8 mg/L).
Data set [7] has as its target Histone deacetylase 1 (Homo sapiens) (UniProt Q13547). The experiment in a line: Inhibition of full length human C-terminal FLAG/His-tagged HDAC1 expressed in baculovirus infected sf9 cells at 10 uM using HDAC substrate 3 preincubated for 5 mins followed by substrate addition measured after 30 mins by fluorescence assay. The method in brief:
as §1

Data set [8] concerns Bacteria. The experiment in a line: Binding affinity to bacterial NDM-1 expressed in Escherichia coli BL21(DE3) assessed as Zn2+ stripping at 24 uM after 30 mins by equilibrium dialysis method relative to control. The method in brief: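 NDM-1 (8 μM final) in 50 mM HEPES pH 7.5 mixed with compound at 0–128 μM for 30 min. Then dialyzed 4 h against metal-free 50 mM HEPES pH 7.5. Residual Zn(II) measured by ICP-AES at 213.856 nm.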
For orientation: In equilibrium dialysis only unbound substance equilibrates across the membrane.

In data set [9] the test system is Bacteria. The data set is described as follows: Binding affinity to bacterial CoCoNDM-1 expressed in Escherichia coli BL21(DE3) assessed as metal stripping at 1 to 2 equiv after 30 mins by UV-Visible spectroscopic method. An outline of the steps:
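Apo-NDM-1 at 300 μM in 50 mM HEPES, 150 mM NaCl, pH 6.8, loaded with 2 molar equiv CoCl2. […] Absorbance read 300–700 nm at 25 °C as difference spectra against buffer blank, normalized at 700 nm.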

Data set [10] concerns Escherichia coli. The data set is described as follows: Inhibition of NDM1 in Escherichia coli isolate Ah8.73 assessed as potentiation of imipenem-induced antibacterial activity by measuring imipenem MIC at 100 mg/L after 18 to 20 hrs by broth microdilution assay (reference value: 16 mg/L).
The next data set relates to Klebsiella pneumoniae. The experiment in a line: Effect on growth of Klebsiella pneumoniae isolate Cm1.62 at 100 mg/L after 18 to 20 hrs by broth microdilution assay. The method in brief: (§2)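 Mueller-Hinton broth microdilution per CLSI, triplicate. blaNDM-1 clinical isolates grown from OD600 0.1 to 0.224 (~1–2 × 10^8 CFU/mL), diluted 3 μL into 4997 μL MH, and 100 μL added to 100 μL of compound (100 mg/L) alone. Incubated 37 °C for 18–20 h, then scored for growth.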

Data set [11] has as its system Escherichia coli. The data set is described as follows: Effect on growth of Escherichia coli isolate Ch8.70 at 100 mg/L after 18 to 20 hrs by broth microdilution assay. The method in brief: as §2
The subject of data set [12] is Escherichia coli. The data set is described as follows: Inhibition of NDM1 in Escherichia coli isolate Ch8.70 assessed as potentiation of imipenem-induced antibacterial activity by measuring imipenem MIC at 100 mg/L after 18 to 20 hrs by broth microdilution assay (reference value: 16 mg/L).
For data set [13], the system named is Bacteria. The data set is described as follows: Binding affinity to bacterial NDM-1 expressed in Escherichia coli BL21(DE3) assessed as intrinsic tryptophan fluorescence quenching up to 32 uM after 30 mins by luminescence spectrometric method relative to control. The method in brief: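 NDM-1 at 2 μM final in 50 mM HEPES pH 7.5 mixed with compound at 4–32 μM, incubated 30 min. Emission scanned 300–400 nm with excitation at 280 nm. Relative tryptophan fluorescence read at 348 nm, with buffer set to 0% and inhibitor-free NDM-1 to 100%. Control run with 2 μM L-tryptophan in place of enzyme.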

Each structure is given as a SMILES string. Activity calls are given as the source filed them. No cut-off for these calls is given here. A value given as a limit tells only on which side of the number the result lay.

Histone deacetylase 1 (Homo sapiens), sequence (Q13547 whole entry): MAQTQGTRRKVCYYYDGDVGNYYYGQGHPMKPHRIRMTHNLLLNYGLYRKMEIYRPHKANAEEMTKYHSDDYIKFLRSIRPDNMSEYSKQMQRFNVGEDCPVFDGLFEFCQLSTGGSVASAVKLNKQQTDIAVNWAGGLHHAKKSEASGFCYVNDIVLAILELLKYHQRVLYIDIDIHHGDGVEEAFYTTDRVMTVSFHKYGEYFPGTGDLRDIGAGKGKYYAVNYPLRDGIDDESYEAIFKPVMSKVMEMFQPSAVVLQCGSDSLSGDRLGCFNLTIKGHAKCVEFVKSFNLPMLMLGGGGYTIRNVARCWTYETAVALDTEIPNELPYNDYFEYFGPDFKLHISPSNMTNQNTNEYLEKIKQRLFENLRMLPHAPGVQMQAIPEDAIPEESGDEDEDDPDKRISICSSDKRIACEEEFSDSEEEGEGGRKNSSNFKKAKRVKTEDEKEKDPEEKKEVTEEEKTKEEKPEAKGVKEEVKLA
Metallo-beta-lactamase type 2 (Klebsiella pneumoniae), sequence (C7C422 whole entry): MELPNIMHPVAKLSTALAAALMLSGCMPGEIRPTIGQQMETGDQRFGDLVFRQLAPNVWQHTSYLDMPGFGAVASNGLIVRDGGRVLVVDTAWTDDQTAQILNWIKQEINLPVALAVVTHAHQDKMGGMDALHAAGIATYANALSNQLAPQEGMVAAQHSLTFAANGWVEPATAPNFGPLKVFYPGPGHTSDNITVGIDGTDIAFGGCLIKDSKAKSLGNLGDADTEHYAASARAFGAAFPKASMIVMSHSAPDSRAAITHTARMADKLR

In the case of `Nc1cccc(-c2cc(C(=O)O)nc(C(=O)O)c2)c1`, the inhibition in data set [1] and in data set [4] was below 50% in each case. Also, the MIC worked out at 1 mg/L in the data set on Escherichia coli [2]; 0.5 mg/L in the data set on Escherichia coli [5]; 0.5 mg/L in [6]; 0.5 mg/L with Escherichia coli [10]; 0.5 mg/L with Escherichia coli [12]. For the same molecule, the outcome in the data set with Bacteria [3] and in the data set on Bacteria [9] was Active. For the same molecule, the inhibition (commonly the relative decrease from the control value, in per cent) in [7] is “inactive”. The Activity in the data set on Bacteria [8] is 10 to 20%; in the data set on Klebsiella pneumoniae, “Non-Toxic”; with Escherichia coli [11], “Non-Toxic”; with Bacteria [13], 50 to 60%.
